High-throughput results from PubChem.
The list is not random: actives were taken first. Their share in the collection is about 3.5%.
RGS4 act = RGS4 potentiators or activators, primary screen, cell-based, HEK293 M3R inducible RGS4, calcium flux | carbachol calcium flux Fluo4; hits give low values | B-score at 10 µM | hit rate 0.92% among 310,000;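 active means B-score of the integrated calcium signal more than 4 SD below the library mean, with starting fluorescence not abnormally high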;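 further: negative B-score means reduced calcium response which marks RGS4 activation or potentiation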
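test system = M3R-expressing HEK293 line, RGS4 induced by doxycycline | probe or stimulus = carbachol at ECmax as muscarinic agonist stimulus | timing = dye loading 30 min 37 °C, buffer rest 30 min RT | signal = calcium dye Fluo4 fluorescence | evaluation = B score from integrated fluorescence ratio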
MrgX1 agonist = agonists of human MrgX1 receptor, primary screen, HEK293 cells, Fluo-4 calcium flux. Mas-related G-protein coupled receptor member X1 (Homo sapiens), Q96LB2. Fluo-4 calcium fluorescence, agonist mode; hits give high values. B-score at 10 µM. hit rate 0.44% among 310,000. AID 588627, 2011;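 active means calcium response B-score plate-corrected fluorescence ratio at least 3 library SD, with starting fluorescence B-score inside 5 SD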
Target sequence (Q96LB2 whole entry, looked up): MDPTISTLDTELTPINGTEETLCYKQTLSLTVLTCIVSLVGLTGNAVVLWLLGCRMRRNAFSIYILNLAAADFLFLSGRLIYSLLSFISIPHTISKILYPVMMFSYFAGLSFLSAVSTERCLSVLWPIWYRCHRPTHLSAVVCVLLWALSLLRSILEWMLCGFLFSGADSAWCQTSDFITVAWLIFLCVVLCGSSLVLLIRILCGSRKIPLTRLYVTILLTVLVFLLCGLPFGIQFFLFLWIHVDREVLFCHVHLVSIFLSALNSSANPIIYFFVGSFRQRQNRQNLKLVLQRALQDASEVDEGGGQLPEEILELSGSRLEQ
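Material: MrgX1-expressing HEK293 cells / Dosing: compound as first of three additions / Incubation: overnight seeding, then 1 h dark dye loading / Signal: Fluo-4 NW calcium fluorescence / Evaluation: B-scored fluorescence response ratio / Benchmarks: positive and negative control wells on each plate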
RGS4 block = RGS4 inhibitors, primary screen, cell-based, HEK293 M3R inducible RGS4, calcium flux; Regulator of G-protein signaling 4 (Homo sapiens), P49798; Fluo-4 calcium flux; hits give high values; triggered by carbachol at its EC20; B-score at 10 µM; hit rate 0.45% among 310,000; AID 463165, 2010;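 active means B-score, a plate-corrected calcium signal, over three deviations above library mean, with baseline fluorescence within five deviations of library mean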;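 further: RGS4 expression induced by doxycycline in cells with stable M3 receptor; B-score is computed from the integrated fluorescence ratio over baseline after carbachol; higher B-score means a larger calcium signal and so more RGS4 inhibition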
Target sequence (P49798 whole entry, looked up): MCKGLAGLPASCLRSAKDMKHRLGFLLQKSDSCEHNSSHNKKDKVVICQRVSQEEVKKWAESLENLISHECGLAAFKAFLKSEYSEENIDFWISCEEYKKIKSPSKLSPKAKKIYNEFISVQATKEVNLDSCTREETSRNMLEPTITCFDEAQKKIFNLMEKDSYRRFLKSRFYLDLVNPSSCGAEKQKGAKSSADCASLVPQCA
MrgX1 antag = antagonists of human MrgX1 receptor, primary screen, HEK293 cells, Fluo-4 calcium flux; B-score at 10 µM; BAM8-22 antagonism; hits give low values; hit rate 1.3% among 310,000; AID 588676, 2011; Mas-related G-protein coupled receptor member X1 (Homo sapiens), Q96LB2;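 active means calcium-response B-score plate-corrected more than 3 library SD below zero, starting fluorescence within 5 deviations, no agonist response on first addition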;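 further: peak minus trough fluorescence over baseline after final BAM8-22 challenge near maximal dose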
MrgX1 allo act = positive allosteric modulators of MrgX1, primary screen, HEK293 cells, Fluo-4 calcium flux; B-score at 10 µM; hit rate 0.63% among 310,000; Mas-related G-protein coupled receptor member X1 (Homo sapiens), Q96LB2; AID 588675, 2011; FDSS; hits give high values;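 active means plate-corrected calcium response at least 3 library SD above typical, normal starting fluorescence, not activating the receptor alone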;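 further: compound read alongside a low EC10 to EC30 dose of BAM8-22 agonist; peak minus trough fluorescence over baseline measured at the second addition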
MrgX1 allo conf = MrgX1 positive allosteric modulators, duplicate retest, confirmation, HEK293 cells, Fluo-4 calcium flux. shares compounds with MrgX1 allo act. Fluo-4 calcium fluorescence, FDSS. activation (ratio percentage), % at 10 µM. hit rate 13% among 1,200. AID 602413, 2012;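 active means ratio at least 3 SD above the weak peptide control, stable starting fluorescence, no direct agonism earlier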;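 further: compound followed by low BAM8-22 agonist challenge near EC20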
HEK293 Ca flux = nonspecific calcium signal in parental HEK293, confirmation, counter-screen for MrgX1 antagonist project, parental HEK293 cells, Fluo-4 calcium flux; shares compounds with MrgX1 antag; Fluo-4 calcium fluorescence, FDSS; fluorescence ratio F(max-min)/F0 at 10 µM; hit rate 2% among 4,000; AID 624111, 2012;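 active means duplicate-averaged calcium fluorescence ratio at least three times the standard deviation of buffer wells, a nonspecific response in parental cells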
HEK293 Ca counter = calcium response in parental HEK293 cells, primary screen, counter-screen for MrgX1 allosteric activator project, cell-based, Fluo-4 calcium flux, duplicate; Fluo-4 fluorescence ratio; hits give high values; fluorescence ratio F(max-min)/F0 at 10 µM; hit rate 0.4% among 4,000; shares compounds with MrgX1 antag; AID 624114, 2012;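 active means calcium fluorescence ratio, averaged over duplicates, at least 3 SD of the buffer-well ratio, meaning a nonspecific response in receptor-free cells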;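 further: untransfected parental HEK293 lacking MrgX1 used as counterscreen for MrgX1 allosteric activators; fluorescence change taken during the second addition on a kinetic imager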
HEK293 Ca cntr2 = calcium response in parental HEK293 cells, primary screen, counter-screen for MrgX1 agonist project, cell-based, Fluo-4 calcium flux, duplicate, agonist mode. shares compounds with MrgX1 antag. Fluo-4 calcium fluorescence (FDSS); hits give high values. fluorescence ratio F(max-min)/F0 at 10 µM. hit rate 8.7% among 4,000. AID 624115, 2012;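 active means calcium fluorescence ratio at least three times the spread of buffer wells, meaning a non-specific response in parental cells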
* = called active by the depositor; i = inactive; x = not tested or not shown.

SMILES	RGS4 act	MrgX1 agonist	RGS4 block	MrgX1 antag	MrgX1 allo act	MrgX1 allo conf	HEK293 Ca flux	HEK293 Ca counter	HEK293 Ca cntr2
CN(C)S(=O)(=O)c1ccc(C(=O)NCc2nnc(SCC(=O)N3CCCC3)o2)cc1	i	i	i	i	i	x	x	x	x
Cc1ccc(NC(=S)NNC(=O)CSc2nc3ccccc3c(=O)n2-c2ccc(C)cc2)cc1	i	i	i	i	20.7*	i	i	i	i
CCn1ccnc1CN1CCN(CC(C)C)C(CCO)C1 (stereo unspecified)	i	i	i	i	i	x	x	x	x
O=C(COc1ccc2c(c1)OCO2)NC12CC3CC(CC(C3)C1)C2	i	i	i	i	10.6*	i	i	i	i
CCCSc1cc(N2CCN(C)CC2)nc(-c2ccc(OC)cc2)n1	i	i	i	i	i	x	x	x	x
Cc1ccccc1-n1c(=S)[nH]c2nc3c(cc2c1=O)CCCC3	i	i	i	i	i	x	x	x	x
CCCc1cc(C(N)=O)c(NC(=O)c2ccoc2C)s1	i	i	i	i	8.69*	i	i	i	i
Cc1cc(C)c(NC(=O)CNC(=O)COC(=O)C2CCN(c3ccc(C(F)(F)F)cn3)CC2)c(C)c1	i	i	i	i	7.04*	i	i	i	i
Cc1ccc(S(=O)(=O)NCC(c2ccc3c(c2)OCO3)N2CCOCC2)cc1 (stereo unspecified)	i	i	i	i	i	x	x	x	x
O=C(C1=C(O)C(=O)N(CCN2CCOCC2)C1c1ccc([N+](=O)[O-])cc1)c1cccs1 (stereo unspecified)	i	i	i	i	i	x	x	x	x
O=[N+]([O-])c1cccc(S(=O)(=O)Nc2ccc(-c3ccc(N4CCCC4)nn3)cc2)c1	i	i	i	i	i	x	x	x	x
Cc1ccc2[nH]c3c(c2c1)CCC3=O	i	i	i	i	i	x	x	x	x
CCn1ncc(Br)c1C(=O)Nc1sc2c(c1C(=O)OC)CCC2	i	i	i	i	i	x	x	x	x
O=C(COc1ccc(Cl)cc1Cl)NCCC1=CCCCC1	i	i	i	i	16.4*	5.0%*	i	i	i
C=CCOc1c(CCC)cc(CCC)cc1C(N)=O	i	i	i	i	24.2*	i	i	i	i
O=C(O)c1cccc(N2C(=O)c3ccc(C(=O)c4cccc([N+](=O)[O-])c4)cc3C2=O)c1	i	i	i	i	i	x	x	x	x
Cc1ccc2c(c1)NC(=O)C(CC(=O)O)O2 (stereo unspecified)	i	i	i	i	8.07*	i	i	i	i
CCCn1c(C(=O)OC)cc2c1ccn2-c1ccc(F)cc1	i	i	i	i	i	x	x	x	x
CCN(CC)C(=S)SCc1csc(CC(=O)Nc2ccccc2C)n1	i	i	i	i	9.84*	i	i	i	i
CC(C)CCN(C(=O)CNC(=O)c1ccco1)C(C(=O)NC1CCCCC1)c1cccnc1 (stereo unspecified)	i	i	i	i	i	x	x	x	x
COc1ccccc1CN1C(=O)c2ccccc2C1C(=O)NC1CCC(C)CC1 (stereo unspecified)	i	i	i	i	9.8*	i	i	i	i
COc1ccc(NC(=O)c2cccc(C(=O)Nc3ccc(OC)cc3)n2)cc1	i	i	i	i	8.83*	i	i	i	i
O=C(c1cc2cc(F)ccc2[nH]1)N1CCCC(Nc2ccc(F)cc2)C1 (stereo unspecified)	i	i	i	i	12.6*	i	i	i	i
Cn1c(-c2ccccc2)cc2onc(-c3ccccc3)c2c1=O	x	i	x	i	12*	21.0%*	i	i	i
Cc1ccccc1NC(=O)C12CC3CCC1(C)C3(C)CO2 (stereo unspecified)	i	i	i	i	6.87*	i	i	i	i
SMILES	RGS4 act	MrgX1 agonist	RGS4 block	MrgX1 antag	MrgX1 allo act	MrgX1 allo conf	HEK293 Ca flux	HEK293 Ca counter	HEK293 Ca cntr2
COc1cccc(CNc2ccc(F)c(Cl)c2)c1O	i	i	i	i	26.5*	13.0%*	i	i	i
N#C/C(=C\c1c(N2CCC(C(N)=O)CC2)nc2ccccn2c1=O)C(=O)NC1CCCCC1	i	i	i	i	i	x	x	x	x
COc1cc(C(C)=O)ccc1OCc1cc(C(=O)N2CCSCC2)no1	i	i	i	i	i	x	x	x	x
CCCCCCn1c(C(C)NC(=O)c2ccco2)nc2ccccc21 (stereo unspecified)	i	i	i	i	17.8*	i	i	i	i
O=S(=O)(NC(=S)NC1CCCCC1)c1ccc(Br)cc1	i	i	i	i	27.8*	25.4%*	i	i	i
COc1ccccc1NC(=O)c1sc2nc(N3CCOCC3)c3c(c2c1N)CCCC3	i	i	i	i	i	x	x	x	x
O=C(c1ccc(Br)cc1)N(c1ccccn1)C1CCCCC1	i	i	i	i	19*	i	i	i	i
CCc1cccc(CC)c1NC(=S)Nc1cccc(Cl)c1Cl	i	i	i	i	25.1*	i	i	i	i
O=C(CN1CCN(S(=O)(=O)c2ccccc2)CC1)Nc1ccc(Cl)c(Cl)c1	i	i	i	i	i	x	x	x	x
COc1ccc(C)c(-n2c(N)cc(=O)n(Cc3ccccc3)c2=O)c1	i	i	i	i	i	x	x	x	x
O=C(CCNC(=O)c1ccc([N+](=O)[O-])cc1)Nc1ccc(F)c(F)c1F	i	i	i	i	i	x	x	x	x
CC12CCC(C)(c3nc4ccccc4nc31)C2(C)C	i	i	i	i	6.91*	i	i	i	i
O=C(Nc1nccs1)C1C2/C=C\CCCCC21 (stereo unspecified)	i	i	i	i	12*	i	i	i	i
